In the library only some 3.7% were active in any assay of this set; here they are far more common.
EP2 mod = modulators of human EP2 prostaglandin E2 receptor | P43116 | EP2-expressing cells, cAMP HTRF FRET, PGE2 co-stimulation | induction, % at 25 µM | actives 0.83% (n = 260,000);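 active = compounds whose cAMP rise, as percent of the full-agonist control response, exceeds 60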;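 also: rat C6 glioma line stably carrying human EP2 under a CMV promoter; the protocol text gives 20 µM as final concentration; 100% = response of wells given 1 µM PGE2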
Target sequence (P43116 whole entry, looked up): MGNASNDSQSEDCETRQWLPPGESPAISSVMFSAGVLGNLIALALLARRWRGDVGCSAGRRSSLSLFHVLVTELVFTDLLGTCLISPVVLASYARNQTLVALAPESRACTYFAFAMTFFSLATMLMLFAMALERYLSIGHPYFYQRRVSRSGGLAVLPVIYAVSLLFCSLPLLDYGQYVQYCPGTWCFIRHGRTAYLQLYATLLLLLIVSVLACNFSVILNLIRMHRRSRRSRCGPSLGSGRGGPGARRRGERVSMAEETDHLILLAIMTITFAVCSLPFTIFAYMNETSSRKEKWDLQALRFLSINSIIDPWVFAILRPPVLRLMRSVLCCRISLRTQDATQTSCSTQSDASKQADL
CHO parental Ca = counter-screen: ATP calcium response change in parental CHO cells. parental CHO-K1, ATP-induced calcium, Fluo-8 fluorescence. inhibition, % at 5.6 µM. actives 0.63% (n = 330,000). AID 463079;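 active = inhibition above that plate's mean sample inhibition plus 3 SD, cut at about 26% in these data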;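 also: 0% = ATP-challenged DMSO wells and 100% = DMSO wells without ATP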
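Test system: untransfected parental CHO cell line; also added: ATP stimulus; dosing: 5.6 µM, single dose; signal: calcium-sensitive Fluo-8 fluorescence; measure: percent inhibition of ATP-evoked calcium rise, normalized to controls; benchmarks: low control ATP plus DMSO, high control DMSO only; replication: one well per compound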
OX1R antag-1 = antagonists of human orexin 1 receptor (OX1R); OX1R-expressing cells, FRET antagonist read-out; actives 1.8% (n = 330,000); O43613; inhibition, % at 6.6 µM; in the data active = inhibition mostly above about 38%, no sharp cut-off; inactive = mostly below about 40%;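 also: 0% = agonist challenge alone and 100% = reference antagonist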
GPR7 antag = human neuropeptides B/W receptor 1 antagonism; P48145; GPR7-expressing cells, fluorescence antagonist assay; inhibition, % at 4.4 µM; actives 1.1% (n = 290,000); AID 1861; in the data active = inhibition above about 16%, passing the limit was not always enough;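 also: cells stimulated with the agonist NPW; 0% = agonist with vehicle and 100% = vehicle without agonist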
PGE2 EP2 inh = inhibitors of human EP2 prostaglandin E2 receptor. P43116. C6 glioma cells expressing human EP2, cAMP TR-FRET; cells stimulated with saturating PGE2. inhibition, % at 25 µM. actives 0.52% (n = 260,000). AID 1422;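 active = percent inhibition above 40 after rounding to a whole number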;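 also: rat C6 glioma host cells with rolipram phosphodiesterase inhibitor present; the protocol text gives 20 µM as final concentration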
OX1R antag-2 = antagonists of human orexin 1 receptor; actives 0.43% (n = 330,000); CHO/OX1R cells, Fluo-8 calcium fluorescence, orexin A; inhibition, % at 5 µM; O43613; AID 434989;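 active = inhibition above its plate's threshold, mean inhibition of all tested compounds on the plate plus 3 SD, cut at about 37% in these data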;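 also: 0% = orexin A challenge wells and 100% = SB-334867-A antagonist wells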
* marks the source's active call; other numbers are inactive results.

`Cc1ccc(NC(=O)COC(=O)Cc2ccccc2)cc1S(=O)(=O)N1CCOCC1` gave CHO parental Ca -16, OX1R antag-1 15 and OX1R antag-2 -2.
For O=C(Nc1nc2ccccc2o1)Nc1ccccc1Cl the results were EP2 mod -43 and PGE2 EP2 inh 41*.
For CN(C)S(=O)(=O)c1ccc(C(=O)OCC(=O)c2ccc(OC(F)F)cc2OC(F)F)cc1 the results were EP2 mod -30, CHO parental Ca -8, OX1R antag-1 6, GPR7 antag 18*, PGE2 EP2 inh 15 and OX1R antag-2 -7.
For O=C(Cc1cccc2ccccc12)NC(NC(=S)Nc1ccccc1Cl)C(Cl)(Cl)Cl (centres undefined) the results were EP2 mod 34, CHO parental Ca -1, OX1R antag-1 17, GPR7 antag 1, PGE2 EP2 inh 7 and OX1R antag-2 1.
For NC(=O)COC(=O)[C@H](Cc1c[nH]c2ccccc12)NC(=O)c1ccc(F)cc1 the results were CHO parental Ca -18, OX1R antag-1 10, GPR7 antag -19 and OX1R antag-2 -11.
NS(=O)(=O)c1ccc(NC(=O)COC(=O)c2ccc([N+](=O)[O-])s2)cc1 was read as EP2 mod -34, CHO parental Ca -1, OX1R antag-1 37, GPR7 antag -5, PGE2 EP2 inh 7 and OX1R antag-2 8.
O=[N+]([O-])c1cc(-c2ncccn2)c([N+](=O)[O-])s1 was read as EP2 mod -50, CHO parental Ca 17, OX1R antag-1 64*, GPR7 antag -7, PGE2 EP2 inh 26 and OX1R antag-2 20.
`CN=c1c([N+](=O)[O-])nn(-c2ccc3c(c2)OCCO3)n1O` gave EP2 mod 12, CHO parental Ca -2, OX1R antag-1 62*, GPR7 antag -5, PGE2 EP2 inh 5 and OX1R antag-2 -19.
Screening O=C(NC1CCN(Cc2ccccc2)CC1)C1CCCN(S(=O)(=O)c2cccc3nonc23)C1 (centres undefined) returned EP2 mod 21, CHO parental Ca -19, OX1R antag-1 70*, GPR7 antag 5, PGE2 EP2 inh 13 and OX1R antag-2 -19.
`O=S(=O)(c1cccc(Br)c1)N1CCN(c2ccnc3cc(Cl)ccc23)CC1` gave CHO parental Ca 35*, OX1R antag-1 19, GPR7 antag 16 and OX1R antag-2 -4.
For Clc1ccc(-c2cnnc(-c3ccccn3)n2)cc1 the results were CHO parental Ca -7, OX1R antag-1 43 and OX1R antag-2 -12.
For COc1ccccc1OC(C)C(=O)N1CCC(Cc2ccccc2)CC1 (centres undefined) the results were CHO parental Ca -5, OX1R antag-1 14, GPR7 antag 4 and OX1R antag-2 -15.
S=c1[nH]nc(-c2ccco2)n1/N=C/c1cccc(Cl)c1Cl was read as EP2 mod 61*, CHO parental Ca -11, OX1R antag-1 5, GPR7 antag -12, PGE2 EP2 inh 1 and OX1R antag-2 -1.
For O=C(CSc1nnc(-c2ccccc2Cl)n1Cc1ccco1)Nc1ccc2c(c1)OCCO2 the results were EP2 mod 35, CHO parental Ca -19, OX1R antag-1 71*, GPR7 antag -8, PGE2 EP2 inh 14 and OX1R antag-2 -21.
`N#C/C(=C\c1c(F)cccc1Cl)c1nn(-c2ccccc2)c(-n2cccc2)c1C#N` gave EP2 mod 8, CHO parental Ca -19, OX1R antag-1 36*, GPR7 antag -18, PGE2 EP2 inh 3 and OX1R antag-2 -14.
`S=C(NCc1cccs1)Nc1cc(Cl)cc(Cl)c1` gave EP2 mod -69, CHO parental Ca 39*, OX1R antag-1 25, GPR7 antag -4, PGE2 EP2 inh 15 and OX1R antag-2 14.
Screening COc1ccc(NC(=O)CSCC(=O)N2CCN(c3cccc(C(F)(F)F)c3)CC2)cc1 returned CHO parental Ca -19, OX1R antag-1 9 and OX1R antag-2 2.
`O=C(c1cnn2cccnc12)N1CCn2c(nnc2C2CC2)C1` gave EP2 mod 14 and PGE2 EP2 inh 9.
Screening CC(NC(=O)COC(=O)c1ccc2c(c1)S(=O)(=O)N=C1CCCCCN12)C12CC3CC(CC(C3)C1)C2 (centres undefined) returned EP2 mod 14, CHO parental Ca -15, OX1R antag-1 9, GPR7 antag -6, PGE2 EP2 inh 8 and OX1R antag-2 -11.
`Cc1cccc2cc(C#N)c(NC3CCCCC3)nc12` gave EP2 mod 78* and PGE2 EP2 inh 15.
Screening O=C(Nc1ncccn1)c1ccc([N+](=O)[O-])cc1 returned EP2 mod 15, CHO parental Ca -10, OX1R antag-1 58*, GPR7 antag -2, PGE2 EP2 inh 10 and OX1R antag-2 -12.
For CC(C)(C)OC(=O)N1CC=C2C(C#N)=C(N)C(C#N)(C#N)C(c3ccc(F)c(F)c3)C2C1 (centres undefined) the results were EP2 mod -19 and PGE2 EP2 inh 10.
Screening Cc1c(CCOC(=O)c2ccccc2)sc[n+]1CC(=O)c1ccc(Br)cc1 returned CHO parental Ca -7, OX1R antag-1 13, GPR7 antag 20* and OX1R antag-2 -17.
O=C(NCc1ccccc1)C(=O)NCC1OCCN1S(=O)(=O)c1ccc([N+](=O)[O-])cc1 (centres undefined) was read as EP2 mod 0, CHO parental Ca -9, OX1R antag-1 25, GPR7 antag -5, PGE2 EP2 inh 4 and OX1R antag-2 -12.
`COC(=O)CC1C(=O)NCCN1C(=O)CSc1nc2ccc([N+](=O)[O-])cc2s1` (centres undefined) gave EP2 mod -20, CHO parental Ca -10, OX1R antag-1 71*, GPR7 antag -13, PGE2 EP2 inh 14 and OX1R antag-2 -11.
